Among the data in ChEMBL document CHEMBL3259614, “Design, synthesis, and structure-activity relationship studies of novel fused heterocycles-linked triazoles with good activity and water solubility” (J Med Chem, 2014) are MIC, Ratio and solubility values, retold here.

In brackets after ≈: the same amount, converted by molar mass. Some results are limits rather than exact numbers.

Data set [1] relates to Candida albicans. As to the kind of experiment: Antimicrobial activity against fluconazole-resistant Candida albicans J18 after 24 hrs by serial dilution method. It counts as functional. The settings on record: J18, 24 h. The essentials: (§1)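 Broth serial-dilution MIC in 96-well plates following NCCLS guidance. Compounds were dissolved in DMSO and serially diluted in growth medium. Clinical isolates came from a hospital collection. […] C. parapsilosis ATCC 22019 served as the quality-control strain in each assay.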

Data set [2] concerns Candida albicans. Put plainly: Antimicrobial activity against fluconazole-resistant Candida albicans J38 after 24 hrs by serial dilution method. It is filed as functional. The settings on record: J38, 24 h. The essentials:
as §1

The subject of data set [3] is Cryptococcus neoformans. As to the kind of experiment: Antimicrobial activity against Cryptococcus neoformans 32609 after 72 hrs by serial dilution method. It is filed as functional. The settings on record: Cryptococcus neoformans, 32609, 72 h. The procedure, abridged: (§2)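 Broth serial dilution MIC in 96-well plates following NCCLS/CLSI methods. Compounds were dissolved in DMSO and serially diluted in growth medium, with incubation at 35 °C. […] C. parapsilosis 22019 served as the quality-control strain in each assay.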

Data set [4] relates to Candida albicans. Put plainly: Antimicrobial activity against Candida albicans Y0109 after 24 hrs by serial dilution method. It counts as functional. The settings on record: Y0109, 24 h. The essentials: as §2
Data set [5] relates to Candida albicans. Put plainly: Ratio of fluconazole MIC to compound MIC for fluconazole-resistant Candida albicans 103 after 24 hrs by serial dilution method. It is filed as functional.
In data set [6] the test system is Candida albicans. Put plainly: Ratio of fluconazole MIC to compound MIC for fluconazole-resistant Candida albicans J18 after 24 hrs by serial dilution method. It is filed as functional.
Data set [7] deals with Candida albicans. As to the kind of experiment: Antimicrobial activity against Candida albicans SC5314 after 24 hrs by serial dilution method. The settings on record: SC5314, 24 h. It counts as functional. The essentials: as §2
In data set [8] the test system is Nakaseomyces glabratus. Put plainly: Antimicrobial activity against Candida glabrata 537 after 24 hrs by serial dilution method. It is filed as functional. The settings on record: Nakaseomyces glabratus, 537, 24 h. The essentials:
as §2

Data set [9] deals with Candida albicans. Put plainly: Ratio of fluconazole MIC to compound MIC for fluconazole-resistant Candida albicans 100 after 24 hrs by serial dilution method. It is filed as functional.
The subject of data set [10] is Candida albicans. Put plainly: Antimicrobial activity against fluconazole-resistant Candida albicans 103 after 24 hrs by serial dilution method. The settings on record: Candida albicans, 103, 24 h. It counts as functional. The procedure, abridged: as §1
Data set [11] has as its system Aspergillus fumigatus. Put plainly: Antimicrobial activity against Aspergillus fumigatus 7544 after 48 hrs by serial dilution method. It is filed as functional. The settings on record: Aspergillus fumigatus, 7544, 48 h. The procedure, abridged: as §2
Data set [12] relates to Candida parapsilosis. As to the kind of experiment: Antimicrobial activity against Candida parapsilosis 22019 after 24 hrs by serial dilution method. It is filed as functional. The settings on record: Lodderomyces parapsilosis, 22019, 24 h. The procedure, abridged: as §2
Data set [13] has as its system Candida albicans. As to the kind of experiment: Antimicrobial activity against fluconazole-resistant Candida albicans J28 after 24 hrs by serial dilution method. It counts as functional. The settings on record: J28, 24 h. The essentials:
as §1

Data set [14] relates to Candida albicans. As to the kind of experiment: Antimicrobial activity against fluconazole-resistant Candida albicans 100 after 24 hrs by serial dilution method. It is filed as functional. The settings on record: Candida albicans, 100, 24 h. The procedure, abridged:
as §1

Data set [15] in a line: Aqueous solubility of the compound in hydrochloric acid solution at pH 1.2. It is filed as physicochemical. The procedure, abridged: (§3)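 Excess solid was stirred for 3 h in pH 1.2 hydrochloric acid or pH 7.4 phosphate buffer, then filtered through 0.45 μm. Absorbance at the UV maximum was compared with a methanol standard, C′ = A′C/A, with values reported in mg/mL. Determined at 30 °C; mean ± SD, n = 3.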

Data set [16] can be described thus: Aqueous solubility of the compound in phosphate buffer at pH 7.4. It is filed as physicochemical. The procedure, abridged:
as §3

`C[C@@H](N1CCn2nnc(Br)c2C1)[C@](O)(Cn1cncn1)c1ccc(F)cc1F`: the MIC (commonly the least concentration at which growth counts as inhibited) is over 32 µg/mL in [1]; 0.25 µg/mL (≈ 0.55 µM) in data set [2]; at most 0.0625 µg/mL in [3]; 0.0625 µg/mL (≈ 0.138 µM) in data set [4]; at most 0.0312 µg/mL in data set [7]; 0.25 µg/mL (≈ 0.55 µM) in [8]. Moreover, the MIC is over 32 µg/mL in [10]; 8 µg/mL (≈ 17.6 µM) in data set [11]; 0.125 µg/mL (≈ 0.275 µM) in [12]; 2 µg/mL (≈ 4.4 µM) in data set [13]; over 32 µg/mL in data set [14]. Also, the Ratio in data set [5], in data set [6] and in [9] was 16 in each case.
Consider `C[C@@H](N1CCn2nc(-c3ccccc3)nc2C1)[C@](O)(Cn1cncn1)c1ccc(F)cc1F`, for which the results for the solubility in data set [15] and in [16] were 316 µg/mL (≈ 700 µM) and 97 µg/mL (≈ 215 µM), respectively. The MIC is over 32 µg/mL in [1]; 0.0625 µg/mL (≈ 0.138 µM) in [2]; 0.125 µg/mL (≈ 0.277 µM) in data set [3]; 0.125 µg/mL (≈ 0.277 µM) in data set [4]; 0.0625 µg/mL (≈ 0.138 µM) in data set [7]; 0.125 µg/mL (≈ 0.277 µM) in [8]. Moreover, the minimal inhibitory concentration (MIC) in [10] is over 32 µg/mL; in data set [11], 32 µg/mL (≈ 70.9 µM); in [12], 0.125 µg/mL (≈ 0.277 µM); in [13], 0.5 µg/mL (≈ 1.11 µM); in [14] it was over 32 µg/mL. The Ratio in data set [5], in data set [6] and in data set [9] was 16 each time.
In the case of `C[C@@H](N1CCn2nc(-c3cccnc3)nc2C1)[C@](O)(Cn1cncn1)c1ccc(F)cc1F`, the results for the solubility in data set [15] and in data set [16] were 5900 µg/mL (≈ 13000 µM) and 1820 µg/mL (≈ 4010 µM), respectively. The MIC was 0.0312 µg/mL (≈ 0.0691 µM) in [3]; 0.0312 µg/mL (≈ 0.0691 µM) in data set [4]; 0.0312 µg/mL (≈ 0.0691 µM) in data set [7]; 0.0312 µg/mL (≈ 0.0691 µM) in data set [8]; 32 µg/mL (≈ 70.7 µM) in data set [11]; 0.0312 µg/mL (≈ 0.0691 µM) in [12].
With `C[C@@H](N1CCc2nc(-c3ccccc3)sc2C1)[C@](O)(Cn1cncn1)c1ccc(F)cc1F`, the solubility (in general, the concentration that dissolves in the medium under given conditions) in data set [15] is 1250 µg/mL (≈ 2670 µM); in data set [16], 130 µg/mL (≈ 278 µM). For the same compound, the MIC in data set [3] amounted to 0.125 µg/mL (≈ 0.267 µM); in data set [4] it was 0.5 µg/mL (≈ 1.07 µM); in [7] it was 0.5 µg/mL (≈ 1.07 µM); in data set [8], 0.5 µg/mL (≈ 1.07 µM); in [11] it was 16 µg/mL (≈ 34.2 µM); in [12], 0.5 µg/mL (≈ 1.07 µM).
On to `C[C@@H](N1CCc2nc(-c3cccnc3)sc2C1)[C@](O)(Cn1cncn1)c1ccc(F)cc1F`, for which the solubility was found to be 10100 µg/mL (≈ 21500 µM) in [15] and 2360 µg/mL (≈ 5040 µM) in data set [16]. The minimal inhibitory concentration (MIC) is 0.0625 µg/mL (≈ 0.133 µM) in [3]; 0.0312 µg/mL (≈ 0.0667 µM) in data set [4]; 0.0312 µg/mL (≈ 0.0667 µM) in data set [7]; 0.125 µg/mL (≈ 0.267 µM) in [8]; 2 µg/mL (≈ 4.27 µM) in [11]; 0.125 µg/mL (≈ 0.267 µM) in [12].
`C[C@@H](N1CCc2nc(-c3cncnc3)sc2C1)[C@](O)(Cn1cncn1)c1ccc(F)cc1F`: the solubility amounted to 14700 µg/mL (≈ 31300 µM) in data set [15] and 3090 µg/mL (≈ 6590 µM) in [16]. The MIC in data set [1] is over 16 µg/mL; in data set [2], at most 0.0312 µg/mL; in data set [3], 0.0625 µg/mL (≈ 0.133 µM); in [4] it was 0.0156 µg/mL (≈ 0.0332 µM); in data set [7] it was 0.0156 µg/mL (≈ 0.0332 µM); in data set [8] it was 0.0625 µg/mL (≈ 0.133 µM). The MIC was 8 µg/mL (≈ 17 µM) in data set [10]; 1 µg/mL (≈ 2.13 µM) in data set [11]; 0.0625 µg/mL (≈ 0.133 µM) in data set [12]; 0.0625 µg/mL (≈ 0.133 µM) in [13]; over 16 µg/mL in [14].
For the compound `C[C@@H](N1CCc2sc(-c3ccc(C#N)nc3)cc2C1)[C@](O)(Cn1cncn1)c1ccc(F)cc1F`, the MIC in [3] is 1 µg/mL (≈ 2.03 µM); in data set [4], 4 µg/mL (≈ 8.12 µM); in data set [7], 1 µg/mL (≈ 2.03 µM); in data set [8], 2 µg/mL (≈ 4.06 µM); in data set [11], 32 µg/mL (≈ 65 µM); in data set [12], 2 µg/mL (≈ 4.06 µM).
Regarding `C[C@@H](N1CCc2sc(-c3ccncc3)cc2C1)[C@](O)(Cn1cncn1)c1ccc(F)cc1F`, the MIC in data set [3] was 4 µg/mL (≈ 8.56 µM); in data set [4], 2 µg/mL (≈ 4.28 µM); in data set [7], 1 µg/mL (≈ 2.14 µM); in data set [8], 8 µg/mL (≈ 17.1 µM); in data set [11], over 32 µg/mL; in data set [12] it was 4 µg/mL (≈ 8.56 µM).
For the compound `C[C@@H](N1CCc2sc(-c3cccnc3)cc2C1)[C@](O)(Cn1cncn1)c1ccc(F)cc1F`, the MIC in data set [3] amounted to 4 µg/mL (≈ 8.56 µM); in [4], 8 µg/mL (≈ 17.1 µM); in [7], 1 µg/mL (≈ 2.14 µM); in data set [8] it was 2 µg/mL (≈ 4.28 µM); in data set [11] it was 32 µg/mL (≈ 68.4 µM); in data set [12], 4 µg/mL (≈ 8.56 µM).
On to `C[C@@H](N1CCc2cc(Br)sc2C1)[C@](O)(Cn1cncn1)c1ccc(F)cc1F`, for which the minimum inhibitory concentration (MIC) in data set [3] worked out at 0.5 µg/mL (≈ 1.07 µM); in [4], 0.5 µg/mL (≈ 1.07 µM); in data set [7] it was 1 µg/mL (≈ 2.13 µM); in data set [8] it was 1 µg/mL (≈ 2.13 µM); in data set [11], 32 µg/mL (≈ 68.2 µM); in [12], 2 µg/mL (≈ 4.26 µM).
`C[C@@H](N1CCc2cc(-c3ccncc3)sc2C1)[C@](O)(Cn1cncn1)c1ccc(F)cc1F`: the minimum inhibitory concentration (MIC) came to 1 µg/mL (≈ 2.14 µM) in data set [3]; 4 µg/mL (≈ 8.56 µM) in [4]; 1 µg/mL (≈ 2.14 µM) in [7]; 2 µg/mL (≈ 4.28 µM) in data set [8]; 32 µg/mL (≈ 68.4 µM) in data set [11]; 2 µg/mL (≈ 4.28 µM) in data set [12].
Take `C[C@@H](N1CCc2cc(-c3cccnc3)sc2C1)[C@](O)(Cn1cncn1)c1ccc(F)cc1F`: the MIC in [3] was 0.5 µg/mL (≈ 1.07 µM); in data set [4], 1 µg/mL (≈ 2.14 µM); in data set [7], 0.5 µg/mL (≈ 1.07 µM); in data set [8], 1 µg/mL (≈ 2.14 µM); in [11], 8 µg/mL (≈ 17.1 µM); in data set [12] it was 1 µg/mL (≈ 2.14 µM).
